Measurements published in ChEMBL document CHEMBL4334489, “Asperpyridone A: An Unusual Pyridone Alkaloid Exerts Hypoglycemic Activity through the Insulin Signaling Pathway” (J Nat Prod, 2019).
The source made the active and inactive calls. The calls are words filed in the database; no cut-off is given here.

Experiments:
HepG2 [1] = test: Effect on 2-NBDG uptake in insulin-resistant human HepG2 cells at 1000 uM pretreated with insulin for 24 hrs followed by compound addition incubated for 24 hrs and subsequent 2-NBDG measured after 30 mins by propidium iodide staining based flow cytometry analysis analysis (reference value: 65.4 %); format: functional
HepG2 [2] = test: Effect on 2-NBDG uptake in insulin-resistant human HepG2 cells at 750 uM pretreated with insulin for 24 hrs followed by compound addition incubated for 24 hrs and subsequent 2-NBDG measured after 30 mins by propidium iodide staining based flow cytometry analysis (reference value: 65.4 %); format: functional
HepG2 [3] = test: Effect on 2-NBDG uptake in insulin-resistant human HepG2 cells at 500 uM pretreated with insulin for 24 hrs followed by compound addition incubated for 24 hrs and subsequent 2-NBDG measured after 30 mins by propidium iodide staining based flow cytometry analysis (reference value: 65.4 %); format: functional
HepG2 [4] = test: Effect on 2-NBDG uptake in insulin-resistant human HepG2 cells at 50 uM pretreated with insulin for 24 hrs followed by compound addition incubated for 24 hrs and subsequent 2-NBDG measured after 30 mins by propidium iodide staining based flow cytometry analysis (reference value: 65.4 %); format: functional
Panc02 = test: Cytotoxicity against mouse Panc02 cells; format: cell-based
HepG2 [5] = test: Effect on 2-NBDG uptake in insulin-resistant human HepG2 cells at 0.2 uM pretreated with insulin for 24 hrs followed by compound addition incubated for 24 hrs and subsequent 2-NBDG measured after 30 mins by propidium iodide staining based flow cytometry analysis (reference value: 33.4 %); format: functional
HepG2 [6] = test: Increase in FGF21 gene expression in insulin-resistant human HepG2 cells at 10 uM using SYBR-green based qRT-PCR analysis; format: functional, cell-based
Summary of the method: (§1)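 HepG2 cells were made insulin-resistant with 0.1 units/mL insulin in serum-free DMEM for 24 h, then treated with compound at several doses (5–25 μM range) against a 1% DMSO vehicle control. Transcript levels of the target genes were quantified by qRT-PCR.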

HepG2 [7] = test: Effect on 2-NBDG uptake in insulin-resistant human HepG2 cells at 10 uM pretreated with insulin for 24 hrs followed by compound addition incubated for 24 hrs and subsequent 2-NBDG measured after 30 mins by propidium iodide staining based flow cytometry analysis (reference value: 33.4 %); format: functional
HepG2 [8] = test: Increase in PCK2 gene expression in insulin-resistant human HepG2 cells at 10 uM using SYBR-green based qRT-PCR analysis; format: functional, cell-based
HepG2 [9] = test: Cytotoxicity against human HepG2 cells; format: cell-based
HepG2 [10] = test: Antidiabetic activity in human HepG2 cells assessed as increase in glucose consumption at 50 uM by glucose oxidase method; format: functional, cell-based
Summary of the method: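 HepG2 cells grown in DMEM with 10% FBS and 1% penicillin/streptomycin at 37 °C under 5% CO2. Cells were treated with 50 μM test compound or 0.1% DMSO vehicle. Glucose remaining in the culture supernatant was measured with a glucose oxidase–peroxidase kit.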

HepG2 [11] = test: Increase in FGF21 gene expression in insulin-resistant human HepG2 cells using SYBR-green based qRT-PCR analysis; format: functional, cell-based; summary of the method: as §1
BXPC-3 = test: Cytotoxicity against human BxPC3 cells; format: cell-based
HepG2 [12] = test: Effect on 2-NBDG uptake in insulin-resistant human HepG2 cells at 25 uM pretreated with insulin for 24 hrs followed by compound addition incubated for 24 hrs and subsequent 2-NBDG measured after 30 mins by propidium iodide staining based flow cytometry analysis (reference value: 33.4 %); format: functional
HepG2 [13] = test: Effect on 2-NBDG uptake in insulin-resistant human HepG2 cells at 1 uM pretreated with insulin for 24 hrs followed by compound addition incubated for 24 hrs and subsequent 2-NBDG measured after 30 mins by propidium iodide staining based flow cytometry analysis (reference value: 33.4 %); format: functional
CT26 = test: Cytotoxicity against mouse CT26 cells; format: cell-based
ASPC1 = test: Cytotoxicity against human AsPC1 cells; format: cell-based

Row | Structure (SMILES) | Activity (HepG2 [1]) | Activity (HepG2 [2]) | Activity (HepG2 [3]) | Activity (HepG2 [4]) | Activity (Panc02) | Activity (HepG2 [5]) | Activity (HepG2 [6]) | Activity (HepG2 [7]) | Activity (HepG2 [8]) | Activity (HepG2 [9]) | Activity (HepG2 [10]) | Activity (HepG2 [11]) | Activity (BXPC-3) | Activity (HepG2 [12]) | Activity (HepG2 [13]) | Activity (CT26) | Activity (ASPC1)
1 | CN(C)C(=N)NC(=N)N [METFORMIN] | 45.6% | 46.1% | 42.5% | 31.9% |  |  |  |  |  |  |  |  |  |  |  |  | 
2 | COn1ccc2c(c1=O)[C@H]1[C@@H](C[C@H](C)C[C@@H]1C)[C@H](C)O2 |  |  |  |  | Non-Toxic | 45.1% | Active | 53.6% | Active | Non-Toxic | Active | Dose-dependent effect | Non-Toxic | 46.9% | 47.5% | Non-Toxic | Non-Toxic
